The target of experiment [1] is T1, Acetylcholinesterase (Homo sapiens, UniProt P22303). The experiment in a line: Inhibition of recombinant human erythrocyte AChE using acetyl-or butyrylthiocholine iodide as substrate at 1 x 10^-6M preincubated for 5 mins followed by substrate addition and measured every min for 10 mins by Ellman's method relative to control. The following applies: dose 1.0 10^-6M, time 15.0 min. An outline of the steps:
(§1)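 AChE from human erythrocytes (0.05 U final) or recombinant AChE (0.025 U final), diluted in 20 mM HEPES pH 8 with 0.1 % Triton X-100, in an Ellman assay. DTNB is 0.3 mM in phosphate buffer pH 7.4 and compound is in DMSO. Enzyme and compound are preincubated 5 min at 25 °C. Reaction starts with 1 mM acetylthiocholine iodide solution.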
(In general: DTNB colorimetry detects thiols as they appear.)

The target of experiment [2] is T1, Acetylcholinesterase. As to the kind of experiment: Inhibition of recombinant human erythrocyte AChE using acetyl-or butyrylthiocholine iodide as substrate preincubated for 5 mins followed by substrate addition and measured every min for 10 mins by Ellman's method.
The target in experiment [3] is T2, 5-hydroxytryptamine receptor 4 (Homo sapiens, UniProt Q13639). As to the kind of experiment: Inhibition of human recombinant 5HT4 receptor at 1 x 10^-6M incubated for 60 mins relative to control. The following applies: dose 1.0 10^-6M. An outline of the steps: (§2)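 Membranes (2.5 μg protein) from a stable recombinant line expressing h5-HT4(b) receptor. Incubated in duplicate at 25 °C for 60 min with 0.2 nM [3H]-GR113808 in 25 mM Tris pH 7.4, with drug at 10^-6 or 10^-8 M. GF/C filtration; non-specific binding defined with 30 μM serotonin. Ki from five-point inhibition curves, ± SD.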

The target in experiment [4] is T2, 5-hydroxytryptamine receptor 4. As to the kind of experiment: Inhibition of human recombinant 5HT4 receptor at 1 x 10^-8M incubated for 60 mins relative to control. The following applies: dose 1.0 10^-8M. Put shortly: as §2
Experiment [5] shares this target. As to the kind of experiment: Binding affinity to human recombinant 5HT4 receptor assessed as inhibition constant incubated for 60 mins.
Experiment [6] has as its target T1, Acetylcholinesterase. As to the kind of experiment: Inhibition of recombinant human erythrocyte AChE using acetyl-or butyrylthiocholine iodide as substrate at 1 x 10^-5M preincubated for 5 mins followed by substrate addition and measured every min for 10 mins by Ellman's method relative to control. The following applies: dose 1.0 10^-5M, time 15.0 min. Put shortly: as §1

In experiment [7] the target is T2, 5-hydroxytryptamine receptor 4. The experiment in a line: Partial agonist activity at human recombinant 5HT4 receptor at 1 x 10^-6M incubated for 60 mins relative to control. It is filed as functional. The following applies: filed as partial agonist, dose 1.0 10^-6M.
Experiment [8] shares this target. The experiment in a line: Partial agonist activity at human recombinant 5HT4 receptor at 1 x 10^-8M incubated for 60 mins relative to control. The following applies: filed as partial agonist, dose 1.0 10^-8M. It counts as functional.
The target in experiment [9] is Cholinesterase (Equus caballus) (UniProt P81908). As to the kind of experiment: Inhibition of equine serum BuChE using Acetyl and butyrylthiocholine iodide as substrate at 1 x 10^-5M preincubated for 5 mins followed by substrate addition and measured every min for 10 mins by Ellman's method relative to control. The following applies: dose 1.0 10^-5M, time 15.0 min.

The target in experiment [10] is Acetylcholinesterase (Electrophorus electricus) (UniProt O42275). As to the kind of experiment: Displacement of propidium iodide from electric eel AChE 1 x 10^-5M relative to control. The following applies: dose 1.0 10^-5M.
Experiment [11] deals with T2, 5-hydroxytryptamine receptor 4. The experiment in a line: Partial agonist activity at human recombinant 5HT4 receptor expressed in […] cells assessed as cAMP accumulation by measuring maximum efficacy in presence of serotonin by HTRF analysis relative to control. It counts as functional, cell-based. The following applies: filed as partial agonist. Put shortly:
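COS-7 cells grown in DMEM with 10 % dialyzed FCS and transiently transfected with HA-tagged h5-HT4R, then plated at 16,000 cells/well. At 24 h, cells were exposed for 10 min at 37 °C to 5-HT4 ligands in HEPES-buffered saline containing 0.1 % BSA and 0.1 mM RO-20-1724. Cells were lysed with 0.1 % Triton X-100 and cAMP measured by HTRF.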

Experiment [12] has the same target. The experiment in a line: Partial agonist activity at human recombinant 5HT4 receptor transiently transfected in […] cells using p-nitrophenyl phosphate disodium hexahydrate as substrate assessed as induction of sAPPalpha release incubated for 30 mins by microplate reader analysis. It is filed as functional, cell-based. The following applies: filed as partial agonist. Put shortly:
(§3)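 COS-7 cells co-transfected with FLG-tagged h5-HT4 receptor and SEAP-tagged mouse APP695, seeded at 300,000 cells/well. At 24 h, cells were exposed to drug for 30 min. Supernatants were collected and secreted SEAP activity read colorimetrically with p-nitrophenyl phosphate as substrate.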

For experiment [13] the target is unchanged. As to the kind of experiment: Partial agonist activity at human recombinant 5HT4 receptor transiently transfected in […] cells using p-nitrophenyl phosphate disodium hexahydrate as substrate assessed as induction of sAPPalpha release by measuring maximum efficacy incubated for 30 mins by microplate reader analysis relative to control. It counts as functional, cell-based. Put shortly:
as §3

The values that follow come from ChEMBL document CHEMBL6092210, “Synthesis, in vitro and in vivo biological evaluation of novel dual compounds targeting both acetylcholinesterase and serotonergic 5-HT4 receptors with potential interest in the treatment of Alzheimer's disease” (Eur J Med Chem, 2024).

Usually inhibition stands for the drop in the measured response relative to a control, in per cent. A word on the IC50: it is the midpoint of a concentration-inhibition curve. The term Ki denotes a measure of affinity in units of concentration, obtained from inhibition or displacement. The term Emax denotes the maximal effect, on the per cent scale that the assay sets. For orientation: EC50 means the concentration needed to bring the measured effect to its halfway point.

T2 sequence (Q13639 whole entry): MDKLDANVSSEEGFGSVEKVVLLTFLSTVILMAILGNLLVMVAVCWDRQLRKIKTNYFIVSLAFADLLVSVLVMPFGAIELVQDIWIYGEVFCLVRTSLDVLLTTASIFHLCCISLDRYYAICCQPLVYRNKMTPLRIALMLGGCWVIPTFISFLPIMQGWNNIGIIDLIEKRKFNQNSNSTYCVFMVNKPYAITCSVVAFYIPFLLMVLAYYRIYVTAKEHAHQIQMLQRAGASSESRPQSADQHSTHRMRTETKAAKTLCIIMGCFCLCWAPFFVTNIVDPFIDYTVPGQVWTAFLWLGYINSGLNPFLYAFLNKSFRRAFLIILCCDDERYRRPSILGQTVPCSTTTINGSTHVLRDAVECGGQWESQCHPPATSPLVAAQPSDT
T1 sequence (P22303 whole entry): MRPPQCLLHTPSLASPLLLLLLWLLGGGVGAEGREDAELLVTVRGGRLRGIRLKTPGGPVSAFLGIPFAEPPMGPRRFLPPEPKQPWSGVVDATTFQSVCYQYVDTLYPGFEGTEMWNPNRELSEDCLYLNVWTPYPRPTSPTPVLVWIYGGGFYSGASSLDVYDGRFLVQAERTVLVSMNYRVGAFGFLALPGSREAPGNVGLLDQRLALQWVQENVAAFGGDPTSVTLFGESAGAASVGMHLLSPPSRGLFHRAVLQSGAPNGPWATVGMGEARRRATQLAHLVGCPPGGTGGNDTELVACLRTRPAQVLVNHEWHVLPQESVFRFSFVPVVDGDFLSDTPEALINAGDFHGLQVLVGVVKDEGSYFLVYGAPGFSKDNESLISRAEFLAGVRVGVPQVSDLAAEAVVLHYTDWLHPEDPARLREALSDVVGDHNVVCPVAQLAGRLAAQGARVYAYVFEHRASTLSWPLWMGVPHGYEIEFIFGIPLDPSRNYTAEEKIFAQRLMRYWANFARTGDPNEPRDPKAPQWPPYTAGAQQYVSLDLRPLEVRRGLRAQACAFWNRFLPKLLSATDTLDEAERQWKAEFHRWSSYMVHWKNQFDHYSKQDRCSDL
Chain of Acetylcholinesterase (Electrophorus electricus) (O42275 24-633 limits assumed): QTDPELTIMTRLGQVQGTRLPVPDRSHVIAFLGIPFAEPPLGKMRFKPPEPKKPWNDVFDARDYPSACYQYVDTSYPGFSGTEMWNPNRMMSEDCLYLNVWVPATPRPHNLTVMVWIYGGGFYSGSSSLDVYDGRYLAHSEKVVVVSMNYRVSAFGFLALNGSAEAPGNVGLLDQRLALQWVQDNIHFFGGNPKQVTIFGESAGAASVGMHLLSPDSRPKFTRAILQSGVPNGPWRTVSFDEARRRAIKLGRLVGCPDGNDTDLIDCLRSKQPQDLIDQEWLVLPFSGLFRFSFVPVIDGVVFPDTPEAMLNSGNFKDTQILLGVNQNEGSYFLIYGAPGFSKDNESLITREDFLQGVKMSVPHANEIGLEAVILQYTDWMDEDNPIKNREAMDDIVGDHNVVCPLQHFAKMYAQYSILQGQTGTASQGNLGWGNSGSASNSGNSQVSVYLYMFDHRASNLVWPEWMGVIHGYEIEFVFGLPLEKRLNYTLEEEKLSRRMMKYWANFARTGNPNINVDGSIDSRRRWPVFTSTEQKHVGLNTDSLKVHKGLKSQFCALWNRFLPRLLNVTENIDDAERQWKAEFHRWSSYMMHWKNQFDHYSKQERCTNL
Chain of Cholinesterase (Equus caballus) (P81908 whole entry): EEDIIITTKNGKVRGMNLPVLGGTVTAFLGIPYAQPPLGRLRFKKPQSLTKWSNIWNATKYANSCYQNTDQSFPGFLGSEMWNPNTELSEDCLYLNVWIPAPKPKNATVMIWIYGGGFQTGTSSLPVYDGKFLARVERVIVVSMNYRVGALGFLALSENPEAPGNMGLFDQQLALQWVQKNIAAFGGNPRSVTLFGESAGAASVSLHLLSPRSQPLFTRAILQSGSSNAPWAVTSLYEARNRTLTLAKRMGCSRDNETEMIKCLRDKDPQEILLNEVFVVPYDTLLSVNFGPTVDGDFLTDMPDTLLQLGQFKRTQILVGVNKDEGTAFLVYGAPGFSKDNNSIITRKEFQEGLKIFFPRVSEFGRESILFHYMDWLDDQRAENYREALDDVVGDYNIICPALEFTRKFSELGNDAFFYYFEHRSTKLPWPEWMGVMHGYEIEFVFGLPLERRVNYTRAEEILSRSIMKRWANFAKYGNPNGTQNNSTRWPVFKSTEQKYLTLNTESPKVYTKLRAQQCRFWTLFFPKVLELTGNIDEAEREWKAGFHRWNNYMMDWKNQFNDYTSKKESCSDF

As for `COc1ccccc1C(=O)CCC1CCN(CC2CCCCC2)CC1`, the inhibition worked out at 85% on Acetylcholinesterase [1], 102% in experiment [3] and 31% in experiment [4]. The IC50 at Acetylcholinesterase [2] stood at 166 nM. Moreover, the Ki in [5] was 121 nM.

Regarding `COc1cc(NC(C)=O)c(Cl)cc1C(=O)CCC1CCN(CC2CCCCC2)CC1`, the values for the inhibition (at Acetylcholinesterase [1]; in experiment [3]; in [4]) were 98%, 94% and 1%, respectively. Also, the Ki in experiment [5] amounted to 270 nM.

Turning to `CCOc1cc(N)ccc1C(=O)CCC1CCN(CC2CCCCC2)CC1`, the inhibition on Acetylcholinesterase [1] is 93%; in [3], 101%; in experiment [4], 38%. Also, the 50% inhibitory concentration (IC50) on Acetylcholinesterase [2] came to 87.1 nM. In addition, in experiment [5], the Ki stood at 24.7 nM.

`COc1cc(O)c(Cl)cc1C(=O)CCC1CCN(CC2CCCCC2)CC1`: the inhibition at Acetylcholinesterase [1] was 78%; in experiment [3], 76%; in experiment [4] it was 2%.

With `Nc1ccc(C(=O)CCC2CCN(CC3CCCCC3)CC2)c(OCCF)c1`, the inhibition amounted to 79% at Acetylcholinesterase [1], 100% in [3] and 27% in experiment [4]. Besides, at Acetylcholinesterase [2], the IC50 is 318 nM. Further, in experiment [5], the Ki came out at 39.9 nM.

`COc1cc(N)c(Cl)cc1C(=O)CCC1CCN(CC2CCCCC2)CC1`: the inhibition on Acetylcholinesterase [1] (tested as the 2H-labelled form) was 92%; in [3] (tested as the 2H-labelled form) it was 98%; in [4] (tested as the 2H-labelled form) it was 29%.

Turning to `COc1cc(N)ccc1C(=O)CCC1CCN(CC2CCCCC2)CC1`, the inhibition is 97% at Acetylcholinesterase [6], 96% in experiment [3] and 10% in experiment [4].

In the case of `CCOc1cc(N)c(Cl)cc1C(=O)CCC1CCN(CC2CCCCC2)CC1`, the inhibition came to 69% at Acetylcholinesterase [1], 103% in experiment [3] and 86% in experiment [4].

For `O=C(CCC1CCN(CC2CCCCC2)CC1)c1ccc(O)cc1`, the inhibition on Acetylcholinesterase [1] is 35%; in experiment [3] it was 102%; in experiment [4] it was 58%. Besides, in experiment [5], the inhibition constant (Ki) came out at 17.6 nM.

On to `Nc1cc(OCCF)c(C(=O)CCC2CCN(CC3CCCCC3)CC2)cc1I`, for which the values for the inhibition (on Acetylcholinesterase [1]; in experiment [3]; in [4]) were 45%, 101% and 22%, respectively. In experiment [5], the Ki turned out to be 521 nM.

In the case of `COc1c(C(=O)CCC2CCN(CC3CCCCC3)CC2)cc(F)c(N)c1Br`, the inhibition on Acetylcholinesterase [1] was 85%; in experiment [3], 80%; in experiment [4] it was 8%. The IC50 at Acetylcholinesterase [2] came out at 309 nM.

As to `COc1cc(N)c(Br)cc1C(=O)CCC1CCN(CC2CCCCC2)CC1`, the results for the inhibition (on Acetylcholinesterase [6]; in experiment [3]; in [4]) were 98%, 105% and 61%, respectively.

For the compound `Nc1cc(O)c(C(=O)CCC2CCN(CC3CCCCC3)CC2)cc1Cl`, the inhibition at Acetylcholinesterase [1] turned out to be 93%; in [3] it was 96%; in experiment [4], 3%.

Consider `CCOc1cc(N)c(I)cc1C(=O)CCC1CCN(CC2CCCCC2)CC1`, for which the inhibition stood at 51% on Acetylcholinesterase [1], 103% in experiment [3] and 65% in experiment [4]. In experiment [5], the Ki amounted to 86 nM.

With `CC(=O)Nc1cc(O)c(C(=O)CCC2CCN(CC3CCCCC3)CC2)cc1Cl`, the inhibition at Acetylcholinesterase [1] came to 94%; in [3] it was 47%; in experiment [4], 8%. In addition, at Acetylcholinesterase [2], the IC50 worked out at 57.3 nM.

Consider `COc1cc(N)c(F)cc1C(=O)CCC1CCN(CC2CCCCC2)CC1`, for which the inhibition on Acetylcholinesterase [1] was 96%; in [3], 102%; in [4], 68%; in experiment [9], 65%; in experiment [10] it was 22%. Besides, the Activity is 100% in experiment [7], 66% in experiment [8] and “Dose-dependent-effect” in experiment [12]. Besides, the Emax in [11] amounted to 67.3%; in [13], 19.7%. In [12], the EC50 came out at 23 nM.

On to `Nc1cc(OCCF)c(C(=O)CCC2CCN(CC3CCCCC3)CC2)cc1Cl`, for which the inhibition at Acetylcholinesterase [1] is 60%; in [3] it was 102%; in experiment [4] it was 78%.

Turning to `Nc1ccc(C(=O)CCC2CCN(CC3CCCCC3)CC2)cc1Cl`, the inhibition on Acetylcholinesterase [1] was 96%; in experiment [3] it was 97%; in [4] it was 10%. In addition, the IC50 on Acetylcholinesterase [2] is 49.7 nM.

Consider `COc1c(C(=O)CCC2CCN(CC3CCCCC3)CC2)cc(F)c(N)c1I`, for which the inhibition on Acetylcholinesterase [1] amounted to 89%; in experiment [3] it was 89%; in experiment [4], 2%. Moreover, at Acetylcholinesterase [2], the IC50 was 234 nM.

`COc1cc(N)c(I)cc1C(=O)CCC1CCN(CC2CCCCC2)CC1`: the inhibition came to 88% on Acetylcholinesterase [6], 103% in experiment [3] and 36% in experiment [4].

Regarding `Nc1ccc(C(=O)CCC2CCN(CC3CCCCC3)CC2)cc1`, the inhibition at Acetylcholinesterase [1] was 78%; in experiment [3], 80%; in experiment [4], 4%. In addition, the IC50 on Acetylcholinesterase [2] is 317 nM.
